{"data": "Published values of several laboratories", "target": "Beta-adrenergic receptor kinase 1 (GRK2, Homo sapiens, UniProt P25098)", "One construct used (P25098 1-689)": "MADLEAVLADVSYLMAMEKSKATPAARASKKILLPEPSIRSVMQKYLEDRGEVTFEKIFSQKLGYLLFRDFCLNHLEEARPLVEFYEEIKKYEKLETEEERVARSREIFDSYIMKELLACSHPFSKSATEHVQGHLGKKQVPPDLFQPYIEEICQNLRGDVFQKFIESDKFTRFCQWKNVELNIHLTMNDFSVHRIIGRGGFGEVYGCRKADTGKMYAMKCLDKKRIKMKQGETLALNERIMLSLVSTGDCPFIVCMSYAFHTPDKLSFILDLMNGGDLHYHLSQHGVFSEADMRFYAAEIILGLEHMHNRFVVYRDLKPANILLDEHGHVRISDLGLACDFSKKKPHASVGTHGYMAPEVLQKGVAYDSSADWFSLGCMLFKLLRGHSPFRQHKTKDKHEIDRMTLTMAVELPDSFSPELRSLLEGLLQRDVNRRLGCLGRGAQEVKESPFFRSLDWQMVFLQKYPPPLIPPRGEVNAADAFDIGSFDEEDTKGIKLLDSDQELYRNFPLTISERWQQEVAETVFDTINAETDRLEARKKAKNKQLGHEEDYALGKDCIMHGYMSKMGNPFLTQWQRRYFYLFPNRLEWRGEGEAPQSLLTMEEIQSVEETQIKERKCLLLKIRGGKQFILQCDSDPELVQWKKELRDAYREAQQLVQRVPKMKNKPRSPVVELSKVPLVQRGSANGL"}
{"SMILES": "Nc1ncc2c(n1)-c1c([nH]c3ccc(C#CC4CC4)cc13)CCCC2", "assay": "binding, competition with immobilised ligand", "setting": "1 µM", "remaining binding [%]": 87}
{"SMILES": "c1cncc(-c2cccc(Nc3nccc(NC4CCCCC4)n3)c2)c1", "assay": "binding, competition with immobilised ligand", "setting": "10 µM", "remaining binding [%]": 100}
{"SMILES": "COc1ncc2cc3ccccc3nc2c1C#N", "assay": "cell-free assay, competition with immobilised ligand", "setting": "5 µM", "remaining binding [%]": 100}
{"SMILES": "COc1ccc2c(c1)O[C@H](c1ccc(OC)c(OC)c1)C[C@@H]2NC(=O)C1(c2ccc3c(c2)OC(F)(F)O3)CC1", "assay": "cell-free assay, competition with immobilised ligand", "setting": "1 µM", "remaining binding [%]": 84}
{"SMILES": "O=C(NCC1CCOCC1)c1n[nH]cc1NC(=O)c1c(F)cccc1F", "assay": "binding, competition with immobilised ligand", "setting": "1 µM", "remaining binding [%]": 71}
{"SMILES": "Cc1cnn2ncc(-c3ccnc(N(C)C)n3)c2c1", "assay": "binding", "setting": "1 µM", "remaining binding [%]": 50}
{"SMILES": "Cc1nc(Cc2cccc(C(F)(F)F)c2)sc1-c1ccc(C(N)=O)nc1", "assay": "cell-free assay, competition with immobilised ligand", "setting": "1 µM", "remaining binding [%]": 100}
{"SMILES": "C[C@@H]1CCN(c2nccc(-c3cnn4ncccc34)n2)C1", "assay": "binding, competition with immobilised ligand", "setting": "1 µM", "remaining binding [%]": 57}
{"SMILES": "CO[C@H]1CC[C@H](CNc2ccc(S(=O)(=O)NC(=O)c3ccc(N4CCN(CC5=C(c6ccc(Cl)cc6)CC(C)(C)CC5)CC4)cc3Oc3cnc4[nH]ccc4c3)cc2[N+](=O)[O-])CC1", "assay": "cell-free assay, competition with immobilised ligand", "setting": "1 µM", "remaining binding [%]": 85}
{"SMILES": "CN(CCCC(F)(F)F)c1nccc(-c2cnn3ncccc23)n1", "assay": "binding, competition with immobilised ligand", "setting": "1 µM", "remaining binding [%]": 61}
{"SMILES": "CO[C@@H](C)c1c(Nc2ccc([C@@H](N(C)C(=O)C3CCS(=O)(=O)CC3)C(F)(F)F)cc2)cnc2cc(Cl)nn12", "assay": "cell-free assay, competition with immobilised ligand", "setting": "1 µM", "remaining binding [%]": 92}
{"SMILES": "O=C(c1ccc(Nc2ncc(Cl)c(-c3cc4ccccc4s3)n2)cc1)N1CCC(N2CCCC2)CC1", "assay": "binding, competition with immobilised ligand", "setting": "1 µM", "remaining binding [%]": 71}
{"SMILES": "CN(C)c1nccc(-c2cnn3ncccc23)n1", "assay": "binding, competition with immobilised ligand", "setting": "1 µM", "remaining binding [%]": 74}
{"SMILES": "Nc1cnc(N2CCc3cc(S(=O)(=O)Nc4c(F)cc(Cl)cc4F)cc(N4CCCC4=O)c32)nc1", "assay": "cell-free assay, competition with immobilised ligand", "setting": "1 µM", "remaining binding [%]": 100}
{"SMILES": "N[C@@H]1CCN(c2nccc(-c3cnn4ncccc34)n2)C1", "assay": "binding", "setting": "1 µM", "remaining binding [%]": 82}
{"SMILES": "Cc1cnc(Nc2ccc(C(=O)N3CCC(N4CCCC4)CC3)cc2)nc1-c1cc2ccccc2s1", "assay": "binding, competition with immobilised ligand", "setting": "1 µM", "remaining binding [%]": 56}
{"SMILES": "COc1cnc(Nc2cccc(S(N)(=O)=O)c2)nc1N1CCN(c2ccccc2)C(=O)C1", "assay": "binding, competition with immobilised ligand", "setting": "1 µM", "remaining binding [%]": 68}
{"SMILES": "c1cnn2ncc(-c3ccnc(N4CCC45COC5)n3)c2c1", "assay": "binding, competition with immobilised ligand", "setting": "1 µM", "remaining binding [%]": 48}
{"SMILES": "O=C(c1ccc(Nc2ncc(Cl)c(-c3ccc(Cl)s3)n2)cc1)N1CCC(N2CCCC2)CC1", "assay": "binding, competition with immobilised ligand", "setting": "1 µM", "remaining binding [%]": 98}
{"SMILES": "c1ccc(N2CCN(Cc3nc4ccccc4[nH]3)CC2)nc1", "assay": "binding, competition with immobilised ligand", "setting": "1 µM", "remaining binding [%]": 90}
